As a reminder, the IC50 is the concentration that gives 50% inhibition. Lower therefore signals inhibition by little substance.

Each structure is given as a SMILES string. Activity calls are given as the source filed them. No cut-off for these calls is given here.

One assay concerns Staphylococcus aureus. The experiment in a line: Antimicrobial activity against Staphylococcus aureus by agar well diffusion method. It counts as functional, organism-based. In short, it runs like this: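 Agar-well diffusion against S. aureus (Gram-positive) and a Gram-negative organism the paper calls C. bacillus. Cefotaxime sodium and tetracycline served as positive controls, with solvent DMSO as the negative control.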
In general terms: Agar diffusion results depend on both activity and mobility in agar.

The next assay concerns B-cell line. Put plainly: Immunomodulatory activity in Kunming mouse B cells assessed as inhibition of LPS-induced cell proliferation at 40 uM after 48 hrs by MTT assay. It counts as functional, cell-based. In short, it runs like this:
(§1)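 Splenocytes came from three male KM mice (25 g), seeded at 5 × 10^5 cells/well. Stimulation was 5 μg/mL ConA (T cells) or 10 μg/mL LPS (B cells), with compounds in DMSO at final 40 μM. After 48 h culture, MTT was read at 570 nm. Stimulated and unstimulated controls set baseline proliferation.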
(In general: Formazan colour is commonly taken as a measure of viable cells.)

In the next assay the test system is Escherichia coli. The experiment in a line: Antimicrobial activity against Escherichia coli by agar well diffusion method.
The next assay has as its system MCF7. The experiment in a line: Antiproliferative activity against human MCF7 cells after 48 hrs by MTT assay. The following applies: MCF7, 48 h. Format: functional, cell-based. In short, it runs like this: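 Cells were grown in RPMI 1640 with 10% FBS, penicillin and streptomycin at 37 °C in 5% CO2 and seeded at 5000 cells/well. Compounds (50, 25, 12.5, 6.25, 3.12, 1.56 μM; final DMSO 0.5%) were added 24 h later and incubated 48 h. MTT was added for 4 h, cells lysed in SDS/isopropanol/HCl, and A570 read. Runs were triplicate, with doxorubicin as positive control. IC50 came from means ± SEM.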

Another assay relates to Murine T-cell line. The experiment in a line: Immunomodulatory activity in Kunming mouse T cells assessed as inhibition of ConA-induced cell proliferation at 40 uM after 48 hrs by MTT assay. Format: functional, cell-based. In short, it runs like this:
as §1

Take `C/C1=C\[C@H]2C=C(CO)[C@@H](C)[C@H]3[C@H](CC(C)C)NC(=O)[C@]32C(=O)CCC(=O)[C@H](O)CC1`: the result in the assay on Staphylococcus aureus and with Escherichia coli was inactive. For the same compound, the inhibition entry with B-cell line was “Active”.
The compound `C/C1=C\[C@@H](C)C/C=C/[C@H]2[C@H](O)[C@@]3(C)O[C@@]4(CC56OC5Nc5ccccc56)NC(=O)[C@]2(C(=O)CC[C@H](O)C1=O)[C@H]4[C@@H]3C` (stereo in doubt; 11) [listing 1 of 2 here] showed an IC50 in the assay on MCF7 of 27.9 µM.
Regarding `C/C1=C\[C@@H](C)C/C=C/[C@H]2[C@@H]3O[C@]3(C)[C@@H](C)[C@H]3[C@H](C(O)c4c[nH]c5ccccc45)NC(=O)[C@]32C(=O)CC[C@H](O)C1=O` (stereo in doubt; 6), the result with Staphylococcus aureus and with Escherichia coli was inactive. In addition, the inhibition result in the assay with B-cell line and with Murine T-cell line was “Active” in each case.
With `C=C1[C@@H](C)[C@H]2[C@H](C(OC)c3c[nH]c4ccccc34)NC(=O)[C@]23C(=O)CC[C@H](O)C(=O)/C(C)=C/[C@@H](C)C/C=C/[C@H]3[C@@H]1O` (stereo in doubt; 8) [listing 1 of 2 here], the outcome in the assay on Staphylococcus aureus and in the assay on Escherichia coli was inactive. For the same compound, the inhibition entry with B-cell line and with Murine T-cell line was “Active” throughout.
`COC(c1c[nH]c2ccccc12)[C@@H]1NC(=O)[C@@]23C(=O)CC[C@H](O)C(=O)/C(C)=C/[C@@H](C)C/C=C/[C@H]2[C@H](O)C(C)=C(C)[C@@H]13` (stereo in doubt; 9): the result in the assay on Staphylococcus aureus and in the assay on Escherichia coli was inactive. Besides, the inhibition entry with B-cell line and in the assay on Murine T-cell line was “Active” each time.
In the case of `C/C1=C\[C@H]2C=C(CO)[C@@H](C)[C@H]3[C@H](CC(C)C)NC(=O)[C@]32C(=O)CCC(=O)[C@@H](O)CC1`, the outcome in the assay with Staphylococcus aureus and with Escherichia coli was inactive. The inhibition entry in the assay with Murine T-cell line was “Active”.
For the compound `C/C1=C\[C@@H](C)C/C=C/[C@H]2[C@H](O)[C@@]3(C)O[C@@]4(CC(=O)c5ccccc5N)NC(=O)[C@]2(C(=O)CC[C@H](O)C1=O)[C@H]4[C@@H]3C`, the result with Staphylococcus aureus and in the assay with Escherichia coli was inactive. In addition, the inhibition entry with Murine T-cell line is “Active”.
On to `C/C1=C\[C@@H](C)C/C=C/[C@H]2[C@H](O)[C@@]3(C)O[C@@]4(CC56OC5Nc5ccccc56)NC(=O)[C@]2(C(=O)CC[C@H](O)C1=O)[C@H]4[C@@H]3C` (stereo in doubt; 12), for which the outcome with Staphylococcus aureus and in the assay with Escherichia coli was inactive. Also, in the assay on Murine T-cell line, the inhibition entry was “Active”.
For `C/C1=C\[C@@H](C)C/C=C/[C@H]2[C@@H]3O[C@]3(C)[C@@H](C)[C@H]3[C@H](C(O)c4c[nH]c5ccccc45)NC(=O)[C@]32C(=O)CC[C@H](O)C1=O` (stereo in doubt; 5), the outcome with Staphylococcus aureus and with Escherichia coli was inactive. Further, the inhibition entry in the assay with Murine T-cell line is “Active”.
In the case of `C=C1[C@@H](C)[C@H]2[C@H](C(OC)c3c[nH]c4ccccc34)NC(=O)[C@]23C(=O)CC[C@H](O)C(=O)/C(C)=C/[C@@H](C)C/C=C/[C@H]3[C@@H]1O` (stereo in doubt; 7), the outcome in the assay on Staphylococcus aureus and with Escherichia coli was inactive. The inhibition result in the assay with B-cell line and in the assay on Murine T-cell line was “Active” in each case.
With `C/C1=C\[C@H]2C=C(CO)[C@@H](C)[C@H]3[C@H](CC(C)C)NC(=O)[C@]32C(=O)CC[C@H](O)C(=O)CC1`, the result with Staphylococcus aureus and in the assay with Escherichia coli was inactive. The inhibition result with Murine T-cell line was “Active”.
With `C/C1=C\[C@H]2C=C(CO)[C@@H](C)[C@H]3[C@H](CC(C)C)NC(=O)[C@]32C(=O)CC[C@@H](O)C(=O)CC1`, the result in the assay on Staphylococcus aureus and in the assay with Escherichia coli was inactive. In addition, the inhibition result in the assay on Murine T-cell line is “Active”.
On to `C=C1[C@@H](C)[C@H]2[C@H](C(OC)c3c[nH]c4ccccc34)NC(=O)[C@]23C(=O)CC[C@H](O)C(=O)/C(C)=C/[C@@H](C)C/C=C/[C@H]3[C@@H]1O` (stereo in doubt; 8) [listing 2 of 2 here], for which 20.7 µM corresponded to half-maximal inhibition in the assay with MCF7 (IC50).
As for `C/C1=C\[C@@H](C)C/C=C/[C@H]2[C@H](O)[C@@]3(C)O[C@@]4(CC56OC5Nc5ccccc56)NC(=O)[C@]2(C(=O)CC[C@H](O)C1=O)[C@H]4[C@@H]3C` (stereo in doubt; 11) [listing 2 of 2 here], the outcome with Staphylococcus aureus and in the assay with Escherichia coli was inactive.
Consider `COC(c1c[nH]c2ccccc12)[C@@H]1NC(=O)[C@@]23C(=O)CC[C@H](O)C(=O)/C(C)=C/[C@@H](C)C/C=C/[C@H]2[C@H](O)C(C)=C(C)[C@@H]13` (stereo in doubt; 10), for which the outcome in the assay with Staphylococcus aureus and with Escherichia coli was inactive. In addition, in the assay on B-cell line, the inhibition result was “Active”.

Values taken from ChEMBL document CHEMBL4145639, “Cytochalasans Produced by the Coculture of Aspergillus flavipes and Chaetomium globosum” (J Nat Prod, 2018).
